Reference: ChEMBL document CHEMBL4837210 (Eur J Med Chem, 2021)

Key:
Type in all cases: functional
Staphylococcus aureus [1] = experiment: Antibacterial activity against methicillin-resistant Staphylococcus aureus ATCC 43300 assessed as inhibition of bacterial growth by broth microdilution method; details: time 24 hrs
How it was run: (§1)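 Broth microdilution MIC. A 0.5 McFarland suspension was diluted 10-fold and added at 1.5 × 10⁷ cfu/mL to 2-fold dilutions (0.125–64) in Mueller Hinton broth. Incubated aerobically 24 h at 37 °C. MIC was the lowest concentration with no visible turbidity.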

Escherichia coli = experiment: Antibacterial activity against penicillin-susceptible Escherichia coli ATCC 25922 assessed as inhibition of bacterial growth measured by broth microdilution method; details: time 24 hrs
How it was run: (§2)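 Broth microdilution in Mueller Hinton broth. A 0.5 McFarland suspension was diluted tenfold, giving an inoculum of 1.5 × 10⁷ cfu/mL. This was added to 2-fold serial compound dilutions from […]. Plates were incubated aerobically at 37 °C for 24 h. MIC was the lowest concentration with no visible turbidity.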

Bacillus pumilus = experiment: Antibacterial activity against penicillin-susceptible Bacillus pumilus CMCC 63202 assessed as bacterial growth inhibition by broth dilution method; details: time 24 hrs; how it was run: as §2
Bacillus subtilis = experiment: Antibacterial activity against penicillin-susceptible Bacillus subtilis ATCC 9372 assessed as bacterial growth inhibition incubated for 24 hrs by CLSI protocol based broth microdilution method
[2] = tested on: Staphylococcus epidermidis; experiment: Antibacterial activity against penicillin-resistant Staphylococcus epidermidis assessed as inhibition of bacterial growth measured by broth microdilution method; details: time 24 hrs
Staphylococcus aureus [3] = experiment: Antibacterial activity against Staphylococcus aureus assessed as inhibition of bacterial growth measured by broth microdilution method; details: time 24 hrs; how it was run: as §2
Streptococcus pyogenes [4] = experiment: Antibacterial activity against erythromycin-resistant Streptococcus pyogenes 2 assessed as bacterial growth inhibition incubated for 24 hrs by CLSI protocol based broth microdilution method
Staphylococcus aureus [5] = experiment: Antibacterial activity against erythromycin-susceptible Staphylococcus aureus ATCC 25923 assessed as bacterial growth inhibition incubated for 24 hrs by CLSI protocol based broth microdilution method
Pseudomonas aeruginosa = experiment: Antibacterial activity against penicillin-susceptible Pseudomonas aeruginosa ATCC27853 assessed as bacterial growth inhibition incubated for 24 hrs by CLSI protocol based broth microdilution method
Streptococcus pyogenes [6] = experiment: Antibacterial activity against erythromycin-susceptible Streptococcus pyogenes clinical isolate 1 assessed as bacterial growth inhibition incubated for 24 hrs by CLSI protocol based broth microdilution method
Staphylococcus aureus [7] = experiment: Antibacterial activity against penicillin-resistant Staphylococcus aureus assessed as inhibition of bacterial growth measured by broth microdilution method; details: time 24 hrs; how it was run: as §1

C[n+]1c2ccccc2c(/C=C/c2ccc(F)cc2)c2ccccc21.[I-]
MIC (Staphylococcus aureus [1]): 8 µg/mL | MIC (Escherichia coli): > 64 µg/mL | MIC (Bacillus pumilus): 2 µg/mL | MIC (Bacillus subtilis): 2 µg/mL | MIC [2]: 8 µg/mL | MIC (Staphylococcus aureus [3]): 2 µg/mL | MIC (Streptococcus pyogenes [4]): 0.5 µg/mL | MIC (Staphylococcus aureus [5]): 1 µg/mL | MIC (Pseudomonas aeruginosa): > 64 µg/mL | MIC (Streptococcus pyogenes [6]): 0.5 µg/mL | MIC (Staphylococcus aureus [7]): 16 µg/mL

CC(C)Nc1c2ccccc2[n+](C)c2ccccc12.[Cl-]
MIC (Staphylococcus aureus [1]): > 64 µg/mL | MIC (Escherichia coli): > 64 µg/mL | MIC (Bacillus pumilus): > 64 µg/mL | MIC (Bacillus subtilis): > 64 µg/mL | MIC [2]: > 64 µg/mL | MIC (Staphylococcus aureus [3]): > 64 µg/mL | MIC (Streptococcus pyogenes [4]): > 64 µg/mL | MIC (Staphylococcus aureus [5]): > 64 µg/mL | MIC (Pseudomonas aeruginosa): > 64 µg/mL | MIC (Streptococcus pyogenes [6]): > 64 µg/mL

C[n+]1c2ccccc2c(-c2ccccc2)c2ccccc21.[I-]
MIC (Staphylococcus aureus [1]): > 64 µg/mL | MIC (Escherichia coli): > 64 µg/mL | MIC (Bacillus pumilus): 32 µg/mL | MIC (Bacillus subtilis): 16 µg/mL | MIC [2]: > 64 µg/mL | MIC (Staphylococcus aureus [3]): 8 µg/mL | MIC (Streptococcus pyogenes [4]): 32 µg/mL | MIC (Staphylococcus aureus [5]): 2 µg/mL | MIC (Pseudomonas aeruginosa): > 64 µg/mL | MIC (Streptococcus pyogenes [6]): 8 µg/mL | MIC (Staphylococcus aureus [7]): > 64 µg/mL

COc1ccccc1Nc1c2ccccc2[n+](C)c2ccccc12.[Cl-]
MIC (Staphylococcus aureus [1]): > 64 µg/mL | MIC (Escherichia coli): > 64 µg/mL | MIC (Bacillus pumilus): > 64 µg/mL | MIC (Bacillus subtilis): > 64 µg/mL | MIC [2]: > 64 µg/mL | MIC (Staphylococcus aureus [3]): > 64 µg/mL | MIC (Streptococcus pyogenes [4]): > 64 µg/mL | MIC (Staphylococcus aureus [5]): > 64 µg/mL | MIC (Pseudomonas aeruginosa): > 64 µg/mL | MIC (Streptococcus pyogenes [6]): > 64 µg/mL

C[n+]1c2ccccc2c(-c2ccc(C=O)cc2)c2ccccc21.[I-]
MIC (Staphylococcus aureus [1]): > 64 µg/mL | MIC (Escherichia coli): > 64 µg/mL | MIC (Bacillus pumilus): > 64 µg/mL | MIC (Bacillus subtilis): > 64 µg/mL | MIC [2]: > 64 µg/mL | MIC (Staphylococcus aureus [3]): > 64 µg/mL | MIC (Streptococcus pyogenes [4]): > 64 µg/mL | MIC (Staphylococcus aureus [5]): 64 µg/mL | MIC (Pseudomonas aeruginosa): > 64 µg/mL | MIC (Streptococcus pyogenes [6]): 64 µg/mL

C[n+]1c2ccccc2c(Nc2ccccc2-c2ccccc2)c2ccccc21.[Cl-]
MIC (Staphylococcus aureus [1]): > 64 µg/mL | MIC (Escherichia coli): > 64 µg/mL | MIC (Bacillus pumilus): > 64 µg/mL | MIC (Bacillus subtilis): > 64 µg/mL | MIC [2]: > 64 µg/mL | MIC (Staphylococcus aureus [3]): > 64 µg/mL | MIC (Streptococcus pyogenes [4]): > 64 µg/mL | MIC (Staphylococcus aureus [5]): > 64 µg/mL | MIC (Pseudomonas aeruginosa): > 64 µg/mL | MIC (Streptococcus pyogenes [6]): > 64 µg/mL

CCCCCCCCNc1c2ccccc2[n+](C)c2ccccc12.[Cl-]
MIC (Staphylococcus aureus [1]): 16 µg/mL | MIC (Escherichia coli): > 64 µg/mL | MIC (Bacillus pumilus): 16 µg/mL | MIC (Bacillus subtilis): 16 µg/mL | MIC [2]: 16 µg/mL | MIC (Staphylococcus aureus [3]): 8 µg/mL | MIC (Streptococcus pyogenes [4]): 16 µg/mL | MIC (Staphylococcus aureus [5]): 8 µg/mL | MIC (Pseudomonas aeruginosa): > 64 µg/mL | MIC (Streptococcus pyogenes [6]): 16 µg/mL | MIC (Staphylococcus aureus [7]): 4 µg/mL

CCCCc1ccc(C#Cc2c3ccccc3[n+](C)c3ccccc23)cc1.[I-]
MIC (Staphylococcus aureus [1]): 4 µg/mL | MIC (Escherichia coli): > 64 µg/mL | MIC (Bacillus pumilus): 2 µg/mL | MIC (Bacillus subtilis): 4 µg/mL | MIC [2]: 8 µg/mL | MIC (Staphylococcus aureus [3]): 4 µg/mL | MIC (Streptococcus pyogenes [4]): 8 µg/mL | MIC (Staphylococcus aureus [5]): 4 µg/mL | MIC (Pseudomonas aeruginosa): > 64 µg/mL | MIC (Streptococcus pyogenes [6]): 8 µg/mL | MIC (Staphylococcus aureus [7]): 8 µg/mL

CCOc1ccc(C#Cc2c3ccccc3[n+](C)c3ccccc23)cc1.[I-]
MIC (Staphylococcus aureus [1]): 4 µg/mL | MIC (Escherichia coli): > 64 µg/mL | MIC (Bacillus pumilus): 4 µg/mL | MIC (Bacillus subtilis): 4 µg/mL | MIC [2]: 8 µg/mL | MIC (Staphylococcus aureus [3]): 4 µg/mL | MIC (Streptococcus pyogenes [4]): 8 µg/mL | MIC (Staphylococcus aureus [5]): 4 µg/mL | MIC (Pseudomonas aeruginosa): > 64 µg/mL | MIC (Streptococcus pyogenes [6]): 16 µg/mL | MIC (Staphylococcus aureus [7]): 8 µg/mL

Cc1ccccc1C#Cc1c2ccccc2[n+](C)c2ccccc12.[I-]
MIC (Staphylococcus aureus [1]): 4 µg/mL | MIC (Escherichia coli): > 64 µg/mL | MIC (Bacillus pumilus): 8 µg/mL | MIC (Bacillus subtilis): 8 µg/mL | MIC [2]: 16 µg/mL | MIC (Staphylococcus aureus [3]): 2 µg/mL | MIC (Streptococcus pyogenes [4]): 16 µg/mL | MIC (Staphylococcus aureus [5]): 4 µg/mL | MIC (Pseudomonas aeruginosa): > 64 µg/mL | MIC (Streptococcus pyogenes [6]): 8 µg/mL | MIC (Staphylococcus aureus [7]): 8 µg/mL

C[n+]1c2ccccc2c(-c2cccc(F)c2)c2ccccc21.[I-]
MIC (Staphylococcus aureus [1]): > 64 µg/mL | MIC (Escherichia coli): > 64 µg/mL | MIC (Bacillus pumilus): 32 µg/mL | MIC (Bacillus subtilis): 16 µg/mL | MIC [2]: > 64 µg/mL | MIC (Staphylococcus aureus [3]): 16 µg/mL | MIC (Streptococcus pyogenes [4]): 16 µg/mL | MIC (Staphylococcus aureus [5]): 8 µg/mL | MIC (Pseudomonas aeruginosa): > 64 µg/mL | MIC (Streptococcus pyogenes [6]): 4 µg/mL | MIC (Staphylococcus aureus [7]): > 64 µg/mL

Cc1ccccc1-c1c2ccccc2[n+](C)c2ccccc12.[I-]
MIC (Staphylococcus aureus [1]): > 64 µg/mL | MIC (Escherichia coli): > 64 µg/mL | MIC (Bacillus pumilus): > 64 µg/mL | MIC (Bacillus subtilis): 32 µg/mL | MIC [2]: > 64 µg/mL | MIC (Staphylococcus aureus [3]): 64 µg/mL | MIC (Streptococcus pyogenes [4]): > 64 µg/mL | MIC (Staphylococcus aureus [5]): 8 µg/mL | MIC (Pseudomonas aeruginosa): > 64 µg/mL | MIC (Streptococcus pyogenes [6]): 64 µg/mL | MIC (Staphylococcus aureus [7]): > 64 µg/mL

C[n+]1c2ccccc2c(-c2ccc(C(F)(F)F)cc2)c2ccccc21.[I-]
MIC (Staphylococcus aureus [1]): 4 µg/mL | MIC (Escherichia coli): > 64 µg/mL | MIC (Bacillus pumilus): 16 µg/mL | MIC (Bacillus subtilis): 4 µg/mL | MIC [2]: 32 µg/mL | MIC (Staphylococcus aureus [3]): 2 µg/mL | MIC (Streptococcus pyogenes [4]): 2 µg/mL | MIC (Staphylococcus aureus [5]): 1 µg/mL | MIC (Pseudomonas aeruginosa): > 64 µg/mL | MIC (Streptococcus pyogenes [6]): 1 µg/mL | MIC (Staphylococcus aureus [7]): 64 µg/mL

Cc1cccc(-c2c3ccccc3[n+](C)c3ccccc23)c1.[I-]
MIC (Staphylococcus aureus [1]): 64 µg/mL | MIC (Escherichia coli): > 64 µg/mL | MIC (Bacillus pumilus): 16 µg/mL | MIC (Bacillus subtilis): 8 µg/mL | MIC [2]: > 64 µg/mL | MIC (Staphylococcus aureus [3]): 4 µg/mL | MIC (Streptococcus pyogenes [4]): 16 µg/mL | MIC (Staphylococcus aureus [5]): 1 µg/mL | MIC (Pseudomonas aeruginosa): > 64 µg/mL | MIC (Streptococcus pyogenes [6]): 4 µg/mL | MIC (Staphylococcus aureus [7]): > 64 µg/mL
